Assay results: ChEMBL document CHEMBL2034874, “5-acetyl-2-arylbenzimidazoles as antiviral agents. Part 4” (Eur J Med Chem, 2012)
pEC50: −log10 of the molar value.

Columns and labels:
Poliovirus 1 = assay: Antiviral activity against Polio virus type 1 strain sabin ATCC VR-1562 infected in african green monkey Vero-76 cells assessed as reduction in viral plaque after 2 days by crystal violet staining; format: functional, cell-based, Human poliovirus 1 strain Sabin; details: Enterovirus C, ATCC VR-1562, Vero 76, 48 h
Human alphaherpesvirus 1 = assay: Antiviral activity against Herpes simplex virus type 1 KOS ATCC VR-1493 infected in african green monkey Vero-76 cells assessed as reduction in viral plaque after 3 days by crystal violet staining; format: functional, organism-based; details: Human alphaherpesvirus 1, KOS ATCC VR1493, Vero 76, 72 h
Procedure, shortened: (§1)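 Vero-76 monolayers (2×10^5 cells/well) infected for 2 h at 50–100 PFU/well. Unadsorbed virus removed. D-MEM with 1% inactivated FBS, 0.75% methylcellulose and serial compound dilutions added. Incubation at 37 °C for 3 days (CVB-5, HSV-1) or 5 days (RSV). Fixed and stained with 50% ethanol/0.8% crystal violet, then plaques counted. EC50 by linear regression versus untreated controls.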

[1] = Cytotoxicity against african green monkey Vero 76 cells after 48 to 96 hrs by MTT assay; format: cell-based; details: chlorocebus sabaeus
[2] = Cytotoxicity against BHK21 cells by MTT assay; format: cell-based, Mesocricetus auratus; details: hamster, BHK-21 cells
Procedure, shortened: (§2)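 Mock-infected MDBK (6×10^5 cells/mL, MEM-E with 10% horse serum) or BHK (1×10^6 cells/mL, MEM-E with 10% FBS) cells incubated with serial compound dilutions at 37 °C and 5% CO2. Viability measured by MTT after 48–96 h. CC50 by linear regression against untreated controls.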

[3] = test system: Human immunodeficiency virus 1; assay: Antiviral activity against HIV1 3B infected in human MT4 cells assessed as inhibition of virus-induced cytopathogenicity after 4 days by MTT assay; format: functional, organism-based; details: Human immunodeficiency virus 1, 3B, MT4, 96 h
Procedure, shortened: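 MT-4 cells (1×10^4/well) in RPMI with serial compound dilutions, infected with HIV-1 IIIB at 100 CCID50 (m.o.i. 0.01). Viability measured by MTT after 4 days at 37 °C. EC50 for 50% protection from cytopathogenicity obtained by linear regression against untreated controls.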

[4] = Cytotoxicity against MDBK cells after 48 to 96 hrs by MTT assay; format: cell-based, Bos taurus; details: cattle; procedure, shortened: as §2
Vaccinia virus = assay: Antiviral activity against Vaccinia virus Elstree-Lister ATCC VR-1549 infected in african green monkey Vero-76 cells assessed as reduction in viral plaque after 3 days by crystal violet staining; format: functional, organism-based; details: Orthopoxvirus vaccinia, Elstree-Lister ATCC VR-1549, Vero 76, 72 h
[5] = Antiviral activity against BVDV1 NADL ATCC VR-534 infected in MDBK cells assessed as inhibition of virus-induced cytopathogenicity after 3 to 4 days by MTT assay; format: functional, cell-based, Bovine viral diarrhea virus 1-NADL; details: Bovine viral diarrhea virus isolates and strains, ATCC VR-534, MDBK
Procedure, shortened: (§3)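 BHK (5×10^4/well) or MDBK (3×10^4/well) cells grown to confluent monolayers overnight, infected at m.o.i. 0.01 in maintenance MEM-Earl with 0.5% inactivated FBS. Serially diluted compounds added after 1 h. Viability read by MTT after 3–4 days at 37 °C. Values are expressed as % of untreated controls, and EC50 is derived by linear regression. Duplicate samples.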

Yellow fever virus = assay: Antiviral activity against Yellow fever virus 17D infected in BHK21 cells assessed as inhibition of virus-induced cytopathogenicity after 3 to 4 days by MTT assay; format: functional, cell-based; details: BHK-21
[6] = test system: Vesicular stomatitis Indiana virus; assay: Antiviral activity against Vesicular stomatitis virus indiana ATCC VR-1540 infected in african green monkey Vero-76 cells assessed as reduction in viral plaque after 2 days by crystal violet staining; format: functional, organism-based; details: ATCC VR-1540, Vero 76, 48 h
[7] = Antiviral activity against Human respiratory syncytial virus A2 ATCC VR-1540 infected in african green monkey Vero-76 cells assessed as reduction in viral plaque after 5 days by crystal violet staining; format: functional, cell-based; details: ATCC VR-1540, Vero 76, 120 h; procedure, shortened: as §1
[8] = Cytotoxicity against human MT4 cells after 96 hrs by MTT assay; format: cell-based
Procedure, shortened: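 Exponentially growing MT-4 cells seeded at 1×10^5 cells/mL in RPMI-1640 with 10% FBS and incubated with serial compound dilutions at 37 °C and 5% CO2. Viability measured by MTT after 96 h. CC50 by linear regression against untreated controls.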

[9] = test system: Mammalian orthoreovirus 1; assay: Antiviral activity against Reovirus 1 3651 ATCC VR-214 infected in BHK21 cells assessed as inhibition of virus-induced cytopathogenicity after 3 to 4 days by MTT assay; format: functional, organism-based; details: Mammalian orthoreovirus 1, 3651 ATCC VR-214, BHK-21; procedure, shortened: as §3
Coxsackievirus B5 = assay: Antiviral activity against Coxsackie virus type B5 Ohio-1 ATCC VR-29 infected in african green monkey Vero-76 cells assessed as reduction in viral plaque after 3 days by crystal violet staining; format: functional, organism-based; details: Enterovirus B, Ohio-1 ATCC VR-29, Vero 76, 72 h; procedure, shortened: as §1
Hepatitis C virus = assay: Antiviral activity against Hepatitis C virus genotype 1b infected in human GS4.1 cells assessed as inhibition of viral replication after 72 hrs by ELISA; format: functional, organism-based, Hepacivirus hominis
Procedure, shortened: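 Huh-7 cells carrying the genotype 1b replicon (GS4.1) seeded at 7.5×10^3/well with two-fold serial dilutions, top 75 µM, for 72 h at 37 °C. Cells fixed in acetone–methanol. NS4A quantified by ELISA with anti-NS4A antibody A-236, peroxidase conjugate and o-phenylenediamine, read at 492 nm. EC50 from four-parameter sigmoidal fit. Replicon-free Huh-7 served as negative control.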

[10] = Cytotoxicity against human GS4.1 cells assessed as decrease in cell viability by Cell Titer glo assay; format: cell-based

CC(=O)c1ccc2c(c1)nc(-c1ccc(C(F)(F)F)cc1)n2C1CCCCC1
pEC50 (Poliovirus 1): < 4.46 | pEC50 (Human alphaherpesvirus 1): < 4.46 | CC50 [1]: 35 µM | CC50 [2]: 33 µM | pEC50 [3]: < 4.39 | CC50 [4]: 52 µM | pEC50 (Vaccinia virus): < 4.46 | pEC50 [5]: 4.64 | pEC50 (Yellow fever virus): < 4.48 | pEC50 [6]: < 4.46 | pEC50 [7]: 4.70 | CC50 at 96 h [8]: 41 µM | pEC50 [9]: < 4.48 | pEC50 (Coxsackievirus B5): < 4.46

CC(=O)c1ccc2c(c1)nc(-c1ccc(Cl)cc1)n2C1CCCCC1
pEC50 (Poliovirus 1): < 4.00 | pEC50 (Human alphaherpesvirus 1): < 4.00 | CC50 [1]: > 100 µM | CC50 [2]: > 100 µM | pEC50 [3]: < 4.24 | CC50 [4]: > 100 µM | pEC50 (Vaccinia virus): < 4.00 | pEC50 [5]: 4.64 | pEC50 (Yellow fever virus): < 4.00 | pEC50 [6]: < 4.00 | pEC50 [7]: < 4.00 | CC50 at 96 h [8]: 58 µM | pEC50 [9]: < 4.00 | pEC50 (Coxsackievirus B5): < 4.00

CC(=O)c1ccc2c(c1)nc(-c1ccccc1)n2C1CCCCC1
pEC50 (Poliovirus 1): < 4.10 | pEC50 (Human alphaherpesvirus 1): < 4.10 | CC50 [1]: 80 µM | CC50 [2]: 100 µM | pEC50 [3]: < 4.43 | CC50 [4]: > 100 µM | pEC50 (Vaccinia virus): < 4.10 | pEC50 [5]: 4.22 | pEC50 (Yellow fever virus): 4.88 | pEC50 [6]: < 4.10 | pEC50 [7]: 4.60 | CC50 at 96 h [8]: 37 µM | pEC50 [9]: < 4.00 | pEC50 (Coxsackievirus B5): < 4.10

COc1ccc(-c2nc3cc(/C(C)=N/NC(N)=S)ccc3[nH]2)c(OC)c1
pEC50 (Poliovirus 1): < 4.00 | pEC50 (Human alphaherpesvirus 1): < 4.00 | CC50 [1]: > 100 µM | CC50 [2]: 28 µM | pEC50 [3]: < 4.14 | pEC50 (Hepatitis C virus): 5.95 | CC50 [10]: 11.3 µM | CC50 [4]: > 100 µM | pEC50 [5]: 6.10 | pEC50 (Yellow fever virus): < 4.55 | pEC50 [6]: < 4.00 | pEC50 [7]: < 4.00 | CC50 at 96 h [8]: 72 µM | pEC50 [9]: < 4.55 | pEC50 (Coxsackievirus B5): < 4.00

COc1ccc(-c2nc3cc(/C(C)=N/NC(N)=S)ccc3n2C2CCCCC2)c(OC)c1
pEC50 (Poliovirus 1): < 4.70 | pEC50 (Human alphaherpesvirus 1): < 4.70 | CC50 [1]: 20 µM | CC50 [2]: 17 µM | pEC50 [3]: ≤ 4.77 | CC50 [4]: > 100 µM | pEC50 (Vaccinia virus): < 4.70 | pEC50 [5]: 5.40 | pEC50 (Yellow fever virus): < 4.77 | pEC50 [6]: < 4.70 | pEC50 [7]: < 4.70 | CC50 at 96 h [8]: 17 µM | pEC50 [9]: < 4.77 | pEC50 (Coxsackievirus B5): < 4.70

C/C(=N\NC(N)=S)c1ccc2c(c1)nc(-c1ccc(Cl)cc1)n2C1CCCCC1
pEC50 (Poliovirus 1): < 4.00 | pEC50 (Human alphaherpesvirus 1): < 4.00 | CC50 [1]: > 100 µM | CC50 [2]: > 100 µM | pEC50 [3]: ≤ 4.77 | CC50 [4]: > 100 µM | pEC50 (Vaccinia virus): < 4.00 | pEC50 [5]: < 4.00 | pEC50 (Yellow fever virus): < 4.00 | pEC50 [6]: < 4.00 | pEC50 [7]: < 4.00 | CC50 at 96 h [8]: 17 µM | pEC50 [9]: < 4.00 | pEC50 (Coxsackievirus B5): < 4.00

COc1ccc(-c2nc3cc(C(C)=O)ccc3[nH]2)c(OC)c1OC
pEC50 (Poliovirus 1): < 4.00 | pEC50 (Human alphaherpesvirus 1): < 4.00 | CC50 [1]: > 100 µM | CC50 [2]: > 100 µM | pEC50 [3]: < 4.00 | CC50 [4]: > 100 µM | pEC50 (Vaccinia virus): < 4.00 | pEC50 [5]: < 4.00 | pEC50 (Yellow fever virus): < 4.00 | pEC50 [6]: < 4.00 | pEC50 [7]: < 4.00 | CC50 at 96 h [8]: > 100 µM | pEC50 [9]: < 4.00 | pEC50 (Coxsackievirus B5): < 4.00

C/C(=N\NC(N)=S)c1ccc2c(c1)nc(-c1ccc(C(F)(F)F)cc1)n2C1CCCCC1
pEC50 (Poliovirus 1): < 4.00 | pEC50 (Human alphaherpesvirus 1): < 4.00 | CC50 [1]: > 100 µM | CC50 [2]: > 100 µM | pEC50 [3]: ≤ 4.52 | CC50 [4]: > 100 µM | pEC50 (Vaccinia virus): < 4.00 | pEC50 [5]: < 4.00 | pEC50 (Yellow fever virus): < 4.00 | pEC50 [6]: < 4.00 | pEC50 [7]: < 4.00 | CC50 at 96 h [8]: 30 µM | pEC50 [9]: < 4.00 | pEC50 (Coxsackievirus B5): < 4.00

COc1ccc(-c2nc3cc(/C(C)=N/O)ccc3[nH]2)c(OC)c1
pEC50 (Poliovirus 1): < 4.00 | pEC50 (Human alphaherpesvirus 1): < 4.00 | CC50 [1]: > 100 µM | CC50 [2]: > 100 µM | pEC50 [3]: < 4.00 | CC50 [4]: > 100 µM | pEC50 (Vaccinia virus): < 4.00 | pEC50 [5]: 4.77 | pEC50 (Yellow fever virus): < 4.00 | pEC50 [6]: < 4.00 | pEC50 [7]: < 4.00 | CC50 at 96 h [8]: ≥ 100 µM | pEC50 [9]: < 4.00 | pEC50 (Coxsackievirus B5): 4.37
